What was measured:
[1] = Plasma protein binding in mouse at 20 uM by equilibrium dialysis method; type: ADME, cell-free; conditions: read-out: PPB (converted)
Outline: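 Equilibrium dialysis uses 5K MWCO membranes on a rotator at 37°C under 10% CO2. Thawed mouse plasma is adjusted to pH 7.4, and each analyte is tested at 20 µM; n = 3.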

[2] = Partial substrate inhibition in mouse lung S9 fractions treated with trans-resveratrol preincubated for 3 mins followed by PAPS addition measured after 60 mins by Eadie-Hofstee plot analysis; type: ADME
Outline: (§1)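 Sulfation uses pooled lung S9 (mouse 1 mg/ml, human 0.5 mg/ml final) with substrate at 0.01 µM–5 mM in 2% HP-β-CD, 5 mM MgCl2 and 10 mM potassium phosphate pH 6.5 at 37°C. After 3 min preincubation, 1 mM PAPS is added for 60 min, and the reaction is stopped with ascorbic acid and cold methanol. Triplicates are run, with a control lacking PAPS. Kinetics are fitted by nonlinear regression (partial substrate inhibition) after Eadie-Hofstee inspection.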

[3] = Partial substrate inhibition in human lung S9 fractions treated with trans-resveratrol preincubated for 3 mins followed by PAPS addition measured after 60 mins by Eadie-Hofstee plot analysis; type: ADME; outline: as §1
[4] = Partial substrate inhibition in mouse lung S9 fractions treated with trans-resveratrol preincubated for 3 mins followed by UDPGA addition measured after 60 mins by Eadie-Hofstee plot analysis; type: ADME
Outline: (§2)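 Pooled mouse lung S9 (0.5 mg/ml final) is incubated with substrate at 0.01 µM–5 mM in 2% final HP-β-CD, alamethicin 10 µg/ml, 5 mM MgCl2 and Tris-HCl 100 mM pH 7.4 at 37°C. The reaction is started with 5 mM UDPGA and stopped at 60 min with ascorbic acid and cold methanol. Triplicates are run, with a control lacking UDPGA. Data are screened on Eadie-Hofstee plots and fitted by nonlinear regression to a partial substrate inhibition model.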

[5] = Drug level in human lung microsomes treated with trans-resveratrol at 0.5 mM measured at 60 mins; type: ADME; conditions: 1 h, 500 µM
Outline: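 Pooled human lung microsomes at 0.1, 0.5 and 2.5 mg/ml final, with 0.5 mM substrate in 2% final HP-β-CD, are incubated with UDPGA cofactor for 60 min. Glucuronide is quantified by LC-MS/MS, with an LOQ of 10 ng/ml.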

[6] = AUC (0 to infinity) in C57BL/6 mouse at 15 mg/kg, iv; type: ADME, organism-based; design: time infinity, dose 15 mg/kg, route intravenous; conditions: plasma
Outline: (§3)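 Male C57BL/6 mice, 20–25 g, given a single IV dose of 15 mg/kg in 20% HP-β-CD in saline. Blood (20 µl) is drawn serially through a carotid artery cannula at 2.5–600 min, and plasma is assayed by LC-MS/MS. Noncompartmental analysis gives AUC by the linear trapezoidal rule, CL = dose/AUC0-inf, Vss = CL × MRT0-inf and t1/2 = 0.693/λ; n = 5.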

[7] = Clearance in C57BL/6 mouse at 15 mg/kg, iv; type: ADME, organism-based; design: dose 15 mg/kg, route intravenous; conditions: in vivo; outline: as §3
[8] = Volume of distribution at steady state in C57BL/6 mouse at 15 mg/kg, iv; type: ADME, organism-based; design: dose 15 mg/kg, route intravenous; conditions: in vivo, read-out: Vdss; outline: as §3
[9] = Terminal half life in C57BL/6 mouse at 15 mg/kg, iv; type: ADME, organism-based; design: dose 15 mg/kg, route intravenous; conditions: in vivo, read-out: beta t1/2; outline: as §3
[10] = Bioavailability in C57BL/6 mouse at 15 mg/kg, iv; type: ADME, organism-based; conditions: in vivo
[11] = Drug metabolism in mouse lung S9 fractions assessed as trans-resveratrol-3-O-glucuronide formation preincubated for 3 mins followed by UDPGA addition measured after 60 mins by Eadie-Hofstee plot analysis; type: ADME, tissue-based; conditions: s9, 1 h; outline: as §2
[12] = Drug metabolism in mouse lung S9 fractions assessed as trans-resveratrol-3-sulfate formation preincubated for 3 mins followed by PAPS addition measured after 60 mins by Eadie-Hofstee plot analysis; type: ADME, tissue-based; conditions: s9, 1 h; outline: as §1
[13] = Drug metabolism in human lung S9 fractions assessed as trans-resveratrol-3-sulfate formation preincubated for 3 mins followed by PAPS addition measured after 60 mins by Eadie-Hofstee plot analysis; type: ADME, tissue-based; conditions: s9, 1 h; outline: as §1

Structure (SMILES)	fraction unbound at 20 µM [1]	Ki [2] [mM]	Ki [3] [mM]	Ki [4] [mM]	Drug metabolism [5] [ng/mL]	AUC(0-inf) [6] [µM·h]	clearance [7] [mL/min/kg]	Vd [8] [L/kg]	half-life [9] [h]	bioavailability [10] [%]	Km [11] [µM]	Vmax [11] [pmol/min/mg]	Km [12] [µM]	Vmax [12] [pmol/min/mg]	Km [13] [µM]	Vmax [13] [pmol/min/mg]
O=S(=O)(O)Oc1cc(O)cc(/C=C/c2ccc(O)cc2)c1	0.128	2.02	23.2													
O=C(O)[C@H]1O[C@@H](Oc2cc(O)cc(/C=C/c3ccc(O)cc3)c2)[C@H](O)[C@@H](O)[C@@H]1O	0.333			6.63	< 10											
Oc1ccc(/C=C/c2cc(O)cc(O)c2)cc1 [RESVERATROL]	0.0805					4.92	280	34.9	1.69	49.9	7.34	324.4	2.69	7.05	4.45	16.15

— ChEMBL document CHEMBL3526143, “Pulmonary metabolism of resveratrol: in vitro and in vivo evidence” (Drug Metab Dispos, 2013)
